We go through one compound from ChEMBL document CHEMBL4049443, “Discovery of 2-[[2-Ethyl-6-[4-[2-(3-hydroxyazetidin-1-yl)-2-oxoethyl]piperazin-1-yl]-8-methylimidazo[1,2-a]pyridin-3-yl]methylamino]-4-(4-fluorophenyl)thiazole-5-carbonitrile (GLPG1690), a First-in-Class Autotaxin Inhibitor Undergoing Clinical Evaluation for the Treatment of Idiopathic Pulmonary …” (J Med Chem, 2017).

Activity calls are given as the source filed them. The rule behind the calls is not given here. Where only a bound is given, the exact number is not on record here.

For data set [1], the system named is Mus musculus. Briefly: Anti-fibrotic activity in BML-induced pulmonary fibrosis C57BL/6 mouse model assessed as reduction in […] 18:2 content in BALF at 30 mg/kg, po administered bid with 7.5 hrs interval between 2 doses for 21 days measured 2 hrs post last dose on day 21 by LC-MS/MS analysis relative to control. It counts as functional, organism-based. In a few lines:
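BLM model as above (intranasal 30 μg/50 μL, 21 days oral twice-daily dosing in PEG 200/0.5% MC), satellite groups. Bronchoalveolar lavage with two 0.5 mL ice-cold saline instillations, 2 h after a 30 mg/kg dose. LPA 18:2 by LC−MS/MS; PBS n = 9, BLM-vehicle n = 6, treated n = 7; mean ± SEM, one-way ANOVA with Dunnett's test.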

Data set [2] has as its system Mus musculus. The data set is described as follows: Dose normalized Cmax in C57BL/6Rj mouse at 3 mg/kg administered as single dose via oral gavage up to 24 hrs by LC-MS/MS analysis. Type of data set: ADME, organism-based. As to conditions: in vivo. In a few lines: (§1)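 Female C57BL/6Rj mice, 4−5 weeks old, fasted, given one oral gavage in PEG 200/MC 0.5% (25/75 v/v) at 0.3, 1 or 3 mg/mL. Intracardiac blood under isoflurane at 1, 3, 6 and 24 h into Li-heparin; n = 3 per time point. Methanol precipitation, LC−MS/MS against an eight-level calibration curve (LLOQ 4 ng/mL).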

The subject of data set [3] is Mus musculus. The data set is described as follows: Anti-fibrotic activity in BML-induced pulmonary fibrosis C57BL/6 mouse model assessed as reduction in fibrous area with severe distortion of lung structure at 10 to 30 mg/kg, po administered bid with 7.5 hrs interval between 2 doses for 21 days relative to control. It counts as functional, organism-based. In a few lines:
(§2)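 Male C57Bl/6 mice, 11 weeks at delivery, anesthetized and given intranasal bleomycin 30 μg/50 μL; PBS controls. Oral dosing twice daily, 7.5 h apart, 10 mL/kg, from challenge day for 21 days: test agent in PEG 200/0.5% MC, pirfenidone in 0.5% CMC, vehicle controls; 14−24 mice per group. Lungs stained by Mallory method, scored 1–5 (Matsuse-modified Ashcroft) as mean of 10 low-power fields; group median, Mann−Whitney.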

A short description of data set [4]: AUC (0 to 24 hrs) in C57BL/6Rj mouse at 30 mg/kg administered as single dose via oral gavage by LC-MS/MS analysis. Type of data set: ADME, organism-based. On the set-up: dose 30 mg/kg, time < 24 hr, route oral. As to conditions: in vivo. In a few lines:
as §1

Data set [5] is described as follows: Plasma clearance in dog at 1 mg/kg, iv. It counts as ADME, organism-based, Canis lupus familiaris. In a few lines:
(§3)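 Dog: from 1 mg/kg oral and intravenous doses. Clearance taken from the intravenous arm.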

Data set [6] is described as follows: Protein binding to human plasma. It counts as ADME, cell-free. The conditions noted are these: read-out: PPB.
A short description of data set [7]: Apparent terminal half life in C57BL/6Rj mouse at 30 mg/kg administered as single dose via oral gavage up to 24 hrs by LC-MS/MS analysis. It counts as ADME, organism-based. As to conditions: in vivo, read-out: betat1/2(app) (converted). In a few lines:
as §1

A short description of data set [8]: Oral bioavailability in dog at 1 mg/kg. Type of data set: ADME, organism-based, Canis lupus familiaris. As to conditions: in vivo. In a few lines:
as §3

The nature of data set [9]: Protein binding to rat plasma. Type of data set: ADME, cell-free. As to conditions: read-out: PPB.
The target in another data set is Cytochrome P450 3A4 (Homo sapiens, UniProt P08684). The data set is described as follows: Time-dependent inhibition of human liver microsomes CYP3A4. It counts as ADME.
Chain of Cytochrome P450 3A4 (P08684 whole entry): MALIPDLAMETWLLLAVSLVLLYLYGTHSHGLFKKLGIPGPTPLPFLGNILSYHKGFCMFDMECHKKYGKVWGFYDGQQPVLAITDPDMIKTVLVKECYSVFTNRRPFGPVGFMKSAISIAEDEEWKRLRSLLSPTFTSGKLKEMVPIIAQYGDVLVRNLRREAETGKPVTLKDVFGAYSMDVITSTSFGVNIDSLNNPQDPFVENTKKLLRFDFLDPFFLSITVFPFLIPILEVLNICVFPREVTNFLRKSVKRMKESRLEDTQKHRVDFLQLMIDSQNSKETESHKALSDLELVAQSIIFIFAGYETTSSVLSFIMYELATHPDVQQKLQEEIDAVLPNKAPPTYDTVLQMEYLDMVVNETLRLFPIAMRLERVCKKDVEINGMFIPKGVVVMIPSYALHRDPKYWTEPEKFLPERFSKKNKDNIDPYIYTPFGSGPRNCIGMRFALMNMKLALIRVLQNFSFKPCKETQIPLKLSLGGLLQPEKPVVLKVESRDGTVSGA
The test system of data set [10] is Mus musculus. The data set is described as follows: In vivo inhibition of ATX in C57BL/6Rj mouse assessed as time for maximum reduction in LPA 18:2 at 10 mg/kg administered as single dose via oral gavage by LC-MS/MS analysis. Type of data set: functional. In a few lines:
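Same single-gavage mouse study (female C57BL/6Rj, PEG 200/MC 0.5% vehicle, n = 3, bled predose and at 1, 3, 6, 24 h); vehicle control group. Plasma (10 μL) precipitated with methanol containing LPA 17:0 internal standard. LPA 18:2 read by LC−MS/MS as peak-area ratio to LPA 17:0. % reduction = 100 − (LPA at time t / mean vehicle LPA at time t × 100).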

Data set [11] in a line: Tmax in C57BL/6Rj mouse at 3 mg/kg administered as single dose via oral gavage up to 24 hrs by LC-MS/MS analysis. As to conditions: in vivo. Type of data set: ADME, organism-based. In a few lines:
as §1

Data set [12] has as its system Mus musculus. Briefly: Anti-fibrotic activity in BML-induced pulmonary fibrosis C57BL/6 mouse model assessed as reduction in fibrosis with damage of pulmonary structure at 10 to 30 mg/kg, po administered bid with 7.5 hrs interval between 2 doses for 21 days relative to control. It counts as functional, organism-based. In a few lines: as §2
Data set [13] relates to Mus musculus. The data set is described as follows: Dose normalized AUC (0 to 24 hrs) in C57BL/6Rj mouse at 3 mg/kg administered as single dose via oral gavage by LC-MS/MS analysis. The conditions noted are these: in vivo. Type of data set: ADME, organism-based. In a few lines:
as §1

Data set [14] deals with Mus musculus. Briefly: Dose normalized AUC (0 to 24 hrs) in C57BL/6Rj mouse at 10 mg/kg administered as single dose via oral gavage by LC-MS/MS analysis. It counts as ADME, organism-based. The conditions noted are these: in vivo. In a few lines:
as §1

As for `CCc1nc2c(C)cc(N3CCN(CC(=O)N4CC(O)C4)CC3)cn2c1N(C)c1nc(-c2ccc(F)cc2)c(C#N)s1` [ZIRITAXESTAT], the result with Mus musculus [1], in the data set with Mus musculus [3] and in the data set on Mus musculus [12] was Active. In the data set on Mus musculus [2], the Cmax/dose is recorded as 358 ng/mL/(mg/kg). Further, in data set [4], the exposure AUC(0-t) (in general, the area under the concentration-time curve up to a stated or last time point) at 24 h amounted to 101 µg·h/mL. In [5], the clearance (commonly a measure of how efficiently the substance is removed, as volume per time) was 2 mL/min/kg. In addition, the fraction unbound in data set [6] and in data set [9] was below 0.01 in each case. For the same compound, in [7], the half-life is 3.79 h. Besides, the bioavailability (in general, the share of a dose that reaches the circulation, judged against a reference dose that is usually intravenous) in [8] is 63%. Also, the TDI result on Cytochrome P450 3A4 is “Not Active”. In addition, the Time with Mus musculus [10] came out at 3 h. Moreover, the time of peak concentration (Tmax) (commonly the time at which the peak concentration occurs) in [11] is 3 h. Moreover, the results for the AUC/dose in the data set with Mus musculus [13] and with Mus musculus [14] were 1851 ng·h/mL/mg/kg and 2079 ng·h/mL/mg/kg, respectively.
